Published values of several laboratories.
Each line is one published result; the experiments were not run side by side.
MAOA: Amine oxidase [flavin-containing] A (MAOA, Homo sapiens, UniProt P21397)
CTSS: Cathepsin S (CTSS, Homo sapiens, UniProt P25774)
ADRA1A: Alpha-1A adrenergic receptor (ADRA1A, Homo sapiens, UniProt P35348)
USP2: Ubiquitin carboxyl-terminal hydrolase 2 (USP2, Homo sapiens, UniProt O75604)

C[C@@H]1CCCN1CCCCOc1ccc2occc(=O)c2c1
inhibition (MAOA; enzyme activity; inhibitor; fluorescence; 10 µM): 7%

CCOC(=O)c1ccc(OC(=O)CCCCCNC(=N)N)cc1
inhibition (CTSS; enzyme activity; inhibitor; 10 µM): 4%

Cc1ccc2nc(N3C(=O)C(O)=C(C(=O)OC(C)(C)C)C3c3ccc(-c4ccc(Cl)cc4)o3)sc2c1 (centres unmarked)
inhibition (UDP-N-acetylglucosamine 1-carboxyvinyltransferase (murA, Escherichia coli K-12, UniProt P0A749); enzyme activity; inhibitor; 20 µM): 88%

O=C(Nc1cccnn1)N1CCN([C@@H]2CCOc3cc(C(F)(F)F)ccc32)CC1
inhibition (Angiotensin-converting enzyme 2 (ACE2, Homo sapiens, UniProt Q9BYF1); enzyme activity; inhibitor; 20 µM): 3%

O=C(O)C(=O)Nc1sc2c(c1C(=O)O)CCNC2
inhibition (Tyrosine-protein phosphatase non-receptor type 1 (PTPN1, Homo sapiens, UniProt P18031); enzyme activity; inhibitor; 30 µM): ~50%

COc1cc(Nc2ncc(F)c(Nc3ccc4c(n3)NC(=O)C(C)(C)O4)n2)cc(OC)c1OC
inhibition (Homeodomain-interacting protein kinase 3 (HIPK3, Homo sapiens, UniProt Q9H422); binding; competition with immobilised ligand; 10 µM): 64%

Cn1cc(-c2cc(F)cc(N3CCn4c(cc5c4CCCC5)C3=O)c2CO)cc(Nc2ccc(N3CCN(C4COC4)CC3)cn2)c1=O
inhibition (Cyclin-dependent kinase 5, with p35 (CDK5, Homo sapiens, UniProt Q00535); enzyme activity; inhibitor; 0.1 µM): 6%

Nc1ncnc2c1ncn2[C@@H]1O[C@H](CNS(=O)(=O)c2ccc3ccccc3c2)[C@@H](O)[C@H]1O
inhibition (Protein arginine N-methyltransferase 3 (PRMT3, Homo sapiens, UniProt O60678); enzyme activity; inhibitor; 10 µM): -5%

O=C(NC[C@H](O)CO)[C@@H]1C[C@H](c2ccccc2)CCN1 (mixture of isomers)
inhibition (ADRA1A; ligand displacement; radioligand; 10 µM): -16.2%

C[C@H](C(=O)N[C@H]1COc2ccccc2[C@@H]1S(C)(=O)=O)c1ccc(F)cc1
inhibition (MAOA; cell-free assay; inhibitor; 10 µM): -2%

CCN(CC)CCCC[C@H](NC(=O)[C@H](CC(C)C)NC(=O)[C@H](C)NC(=O)[C@H](Cc1ccccc1)NC(=O)c1ccc(C(C)(C)C)cc1)C(=O)N[C@@H](CO)C(=O)OC
inhibition (Kappa-type opioid receptor (Oprk1, Rattus norvegicus, UniProt P34975); ligand displacement; radioligand; 10 µM): 91%

CN(C)C(=O)COC(=O)Cc1ccc(OC(=O)c2ccc(NC(=N)N)cc2)cc1
inhibition (USP2; enzyme activity; inhibitor; 10 µM): 1%

COCc1c(-c2cc3cc(C)cc(OC)c3s2)c2c(N)ncnn2c1CN1CCNC(=O)C1
inhibition (MAOA; enzyme activity; inhibitor; 10 µM): -3%

CC(C)C[C@H](NC(=O)[C@H]1O[C@@H]1C(=O)O)C(=O)NCCCCN=C(N)N
inhibition (CTSS; enzyme activity; inhibitor; 5 nM): 18%

C#Cc1n[nH]c2c(-c3cn(C(C)c4ccccn4)c(=O)[nH]c3=O)cc(F)cc12 (centres unmarked)
inhibition (High affinity nerve growth factor receptor (NTRK1, Homo sapiens, UniProt P04629); enzyme activity; inhibitor; 1 µM): 13.1%

N=C(N)c1ccc2cc(OC(=O)c3ccc(N=C(N)N)cc3)ccc2c1
inhibition (USP2; enzyme activity; inhibitor; 10 µM): 0%

Clc1ccc2c(C3CCN(CCc4c[nH]c5ccccc45)CC3)c[nH]c2c1
inhibition (ADRA1A; ligand displacement; radioligand; 10 µM): 108%
